Experimental data from ChEMBL document CHEMBL5724801, “EUbOPEN Chemogenomics Library - Multiplex” (2024).
Several values for one entry are separate records, joined by “and”; a condition that tells them apart may be missing. Identical values can stand only once.

Tests used:
Fibroblast = assay: Multiplex assay against human fibroblast; assay type: toxicity, cell-based
Summary of the method: (§1)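 Four dyes were applied at seeding to live cells: Hoechst33342, BioTracker Green Microtubule Cytoskeleton Dye, MitoTracker Red and Annexin V Alexa Fluor 680. Imaging after compound addition used a CQ1 microscope at 37°C and 5% CO2. CellPathfinder machine-learning gating then sorted cells into Hoechst high-intensity objects or normal cells, normal cells into healthy, pyknosed or fragmented nuclei, and pyknosed cells into mitotic or apoptotic, with tubulin, mitochondrial-mass and membrane-permeability phenotypes given as per cents of healthy-nucleus cells.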

HEK-293T = assay: Multiplex assay against HEK293T; assay type: toxicity, cell-based; details: human; summary of the method: as §1
[1] = 12 h, 1 µM, compound concentration 1 uM
[2] = 12 h, 10 µM, compound concentration 10 uM
[3] = 24 h, 1 µM, compound concentration 1 uM
[4] = 24 h, 10 µM, compound concentration 10 uM
[5] = 48 h, 1 µM, compound concentration 1 uM
[6] = 48 h, 10 µM, compound concentration 10 uM

Q: With COCCCN1CCC(NC(=O)c2cc(Cl)c(N)c3c2OCC3)CC1 [PRUCALOPRIDE] as the compound, how does the “Population Apoptotic (%)” value (Fibroblast; [1]) read?
A: Its value is 33% and 48%.

Q: What about the “Population Fragmented Nuclei (%)” value (Fibroblast; [1]) of the same compound?
A: Its value is 20% and 31%.

Q: And the “Population Healthy Nuclei (%)” value (Fibroblast; [1])?
A: The value was 62% and 48%.

Q: And the “Population Hoechst High Intensity Objects (%)” value (Fibroblast; [1])?
A: Its value is 3% and 4%.

Q: And the “Population Membrane Permeable-Phenotype (%)” value (Fibroblast; [1])?
A: Its value is 0% and 5%.

Q: And the “Population Mitochondria Different-Phenotype (%)” value (Fibroblast; [1])?
A: Its value is 3% and 8%.

Q: And the “Population Mitotic Cells (%)” value (Fibroblast; [1])?
A: The value was 66% and 52%.

Q: And the “Population Normal (%)” value (Fibroblast; [1])?
A: Its value is 96% and 95%.

Q: And the “Population Pyknosed Nuclei (%)” value (Fibroblast; [1])?
A: The value was 16% and 20%.

Q: What about the “Population Tubulin-Different-Phenotype (%)” value (Fibroblast; [1]) of the same compound?
A: The value was 30% and 51%.

Q: And the “Total Cell Count” value (Fibroblast; [1])?
A: The value was 132 and 130.

Q: And the “Population Apoptotic (%)” value (Fibroblast; [2])?
A: Its value is 30% and 35%.

Q: And the “Population Fragmented Nuclei (%)” value (Fibroblast; [2])?
A: The value was 12% and 28%.

Q: What about the “Population Healthy Nuclei (%)” value (Fibroblast; [2]) of the same compound?
A: The value was 66% and 46%.

Q: And the “Population Hoechst High Intensity Objects (%)” value (Fibroblast; [2])?
A: Its value is 0% and 11%.

Q: And the “Population Membrane Permeable-Phenotype (%)” value (Fibroblast; [2])?
A: The value was 1% and 7%.

Q: What about the “Population Mitochondria Different-Phenotype (%)” value (Fibroblast; [2]) of the same compound?
A: Its value is 7% and 3%.

Q: And the “Population Mitotic Cells (%)” value (Fibroblast; [2])?
A: The value was 70% and 64%.

Q: And the “Population Normal (%)” value (Fibroblast; [2])?
A: Its value is 99% and 88%.

Q: And the “Population Pyknosed Nuclei (%)” value (Fibroblast; [2])?
A: The value was 20% and 25%.

Q: What about the “Population Tubulin-Different-Phenotype (%)” value (Fibroblast; [2]) of the same compound?
A: Its value is 31% and 55%.

Q: What about the “Total Cell Count” value (Fibroblast; [2]) of the same compound?
A: The value was 144 and 153.

Q: And the “Population Apoptotic (%)” value (Fibroblast; [3])?
A: Its value is 48% and 72%.

Q: What about the “Population Fragmented Nuclei (%)” value (Fibroblast; [3]) of the same compound?
A: Its value is 20% and 36%.

Q: What about the “Population Healthy Nuclei (%)” value (Fibroblast; [3]) of the same compound?
A: Its value is 57% and 49%.

Q: What about the “Population Hoechst High Intensity Objects (%)” value (Fibroblast; [3]) of the same compound?
A: The value was 2% and 7%.

Q: What about the “Population Membrane Permeable-Phenotype (%)” value (Fibroblast; [3]) of the same compound?
A: Its value is 0% and 7%.

Q: And the “Population Mitochondria Different-Phenotype (%)” value (Fibroblast; [3])?
A: Its value is 3% and 4%.

Q: And the “Population Mitotic Cells (%)” value (Fibroblast; [3])?
A: The value was 51% and 27%.

Q: And the “Population Normal (%)” value (Fibroblast; [3])?
A: The value was 97% and 92%.

Q: And the “Population Pyknosed Nuclei (%)” value (Fibroblast; [3])?
A: Its value is 21% and 14%.

Q: And the “Population Tubulin-Different-Phenotype (%)” value (Fibroblast; [3])?
A: The value was 25% and 50%.

Q: What about the “Total Cell Count” value (Fibroblast; [3]) of the same compound?
A: Its value is 136 and 138.

Q: And the “Population Apoptotic (%)” value (Fibroblast; [4])?
A: The value was 63% and 30%.

Q: What about the “Population Fragmented Nuclei (%)” value (Fibroblast; [4]) of the same compound?
A: Its value is 10% and 24%.

Q: What about the “Population Healthy Nuclei (%)” value (Fibroblast; [4]) of the same compound?
A: The value was 74% and 57%.

Q: And the “Population Hoechst High Intensity Objects (%)” value (Fibroblast; [4])?
A: Its value is 6% and 5%.

Q: And the “Population Membrane Permeable-Phenotype (%)” value (Fibroblast; [4])?
A: Its value is 1% and 11%.

Q: And the “Population Mitochondria Different-Phenotype (%)” value (Fibroblast; [4])?
A: Its value is 6% and 3%.

Q: And the “Population Mitotic Cells (%)” value (Fibroblast; [4])?
A: Its value is 36% and 69%.

Q: And the “Population Normal (%)” value (Fibroblast; [4])?
A: Its value is 93% and 94%.

Q: What about the “Population Pyknosed Nuclei (%)” value (Fibroblast; [4]) of the same compound?
A: The value was 15% and 18%.

Q: What about the “Population Tubulin-Different-Phenotype (%)” value (Fibroblast; [4]) of the same compound?
A: Its value is 30% and 56%.

Q: What about the “Total Cell Count” value (Fibroblast; [4]) of the same compound?
A: The value was 128 and 148.

Q: And the “Population Apoptotic (%)” value (Fibroblast; [5])?
A: The value was 50%.

Q: And the “Population Fragmented Nuclei (%)” value (Fibroblast; [5])?
A: Its value is 25% and 36%.

Q: What about the “Population Healthy Nuclei (%)” value (Fibroblast; [5]) of the same compound?
A: The value was 60% and 49%.

Q: What about the “Population Hoechst High Intensity Objects (%)” value (Fibroblast; [5]) of the same compound?
A: The value was 4% and 2%.

Q: What about the “Population Membrane Permeable-Phenotype (%)” value (Fibroblast; [5]) of the same compound?
A: The value was 2% and 3%.

Q: And the “Population Mitochondria Different-Phenotype (%)” value (Fibroblast; [5])?
A: The value was 3% and 6%.

Q: And the “Population Mitotic Cells (%)” value (Fibroblast; [5])?
A: Its value is 50%.

Q: And the “Population Normal (%)” value (Fibroblast; [5])?
A: The value was 95% and 97%.

Q: And the “Population Pyknosed Nuclei (%)” value (Fibroblast; [5])?
A: Its value is 14% and 13%.

Q: What about the “Population Tubulin-Different-Phenotype (%)” value (Fibroblast; [5]) of the same compound?
A: Its value is 38% and 53%.

Q: And the “Total Cell Count” value (Fibroblast; [5])?
A: The value was 146 and 132.

Q: And the “Population Apoptotic (%)” value (Fibroblast; [6])?
A: The value was 64% and 62%.

Q: And the “Population Fragmented Nuclei (%)” value (Fibroblast; [6])?
A: Its value is 22% and 34%.

Q: What about the “Population Healthy Nuclei (%)” value (Fibroblast; [6]) of the same compound?
A: The value was 66% and 48%.

Q: And the “Population Hoechst High Intensity Objects (%)” value (Fibroblast; [6])?
A: The value was 2% and 6%.

Q: What about the “Population Membrane Permeable-Phenotype (%)” value (Fibroblast; [6]) of the same compound?
A: Its value is 1% and 7%.

Q: What about the “Population Mitochondria Different-Phenotype (%)” value (Fibroblast; [6]) of the same compound?
A: The value was 6% and 7%.

Q: What about the “Population Mitotic Cells (%)” value (Fibroblast; [6]) of the same compound?
A: The value was 35% and 37%.

Q: And the “Population Normal (%)” value (Fibroblast; [6])?
A: The value was 97% and 93%.

Q: What about the “Population Pyknosed Nuclei (%)” value (Fibroblast; [6]) of the same compound?
A: The value was 10% and 17%.

Q: What about the “Population Tubulin-Different-Phenotype (%)” value (Fibroblast; [6]) of the same compound?
A: Its value is 38% and 57%.

Q: And the “Total Cell Count” value (Fibroblast; [6])?
A: Its value is 136 and 146.

Q: What about the “Population Apoptotic (%)” value (HEK-293T; [1]) of the same compound?
A: The value was 22% and 31%.

Q: What about the “Population Fragmented Nuclei (%)” value (HEK-293T; [1]) of the same compound?
A: The value was 10% and 4%.

Q: What about the “Population Healthy Nuclei (%)” value (HEK-293T; [1]) of the same compound?
A: Its value is 80% and 82%.

Q: What about the “Population Hoechst High Intensity Objects (%)” value (HEK-293T; [1]) of the same compound?
A: Its value is 8% and 7%.

Q: And the “Population Membrane Permeable-Phenotype (%)” value (HEK-293T; [1])?
A: The value was 0%.

Q: And the “Population Mitochondria Different-Phenotype (%)” value (HEK-293T; [1])?
A: The value was 36% and 59%.

Q: What about the “Population Mitotic Cells (%)” value (HEK-293T; [1]) of the same compound?
A: The value was 77% and 68%.

Q: And the “Population Normal (%)” value (HEK-293T; [1])?
A: The value was 91% and 92%.

Q: What about the “Population Pyknosed Nuclei (%)” value (HEK-293T; [1]) of the same compound?
A: Its value is 9% and 12%.

Q: What about the “Population Tubulin-Different-Phenotype (%)” value (HEK-293T; [1]) of the same compound?
A: The value was 21% and 16%.

Q: What about the “Total Cell Count” value (HEK-293T; [1]) of the same compound?
A: Its value is 416 and 397.

Q: What about the “Population Apoptotic (%)” value (HEK-293T; [2]) of the same compound?
A: The value was 37% and 56%.

Q: What about the “Population Fragmented Nuclei (%)” value (HEK-293T; [2]) of the same compound?
A: The value was 8% and 10%.

Q: What about the “Population Healthy Nuclei (%)” value (HEK-293T; [2]) of the same compound?
A: The value was 74% and 72%.

Q: And the “Population Hoechst High Intensity Objects (%)” value (HEK-293T; [2])?
A: Its value is 4% and 10%.

Q: And the “Population Membrane Permeable-Phenotype (%)” value (HEK-293T; [2])?
A: Its value is 0%.

Q: What about the “Population Mitochondria Different-Phenotype (%)” value (HEK-293T; [2]) of the same compound?
A: Its value is 59% and 75%.

Q: And the “Population Mitotic Cells (%)” value (HEK-293T; [2])?
A: Its value is 62% and 43%.

Q: What about the “Population Normal (%)” value (HEK-293T; [2]) of the same compound?
A: The value was 95% and 89%.

Q: And the “Population Pyknosed Nuclei (%)” value (HEK-293T; [2])?
A: The value was 17%.

Q: What about the “Population Tubulin-Different-Phenotype (%)” value (HEK-293T; [2]) of the same compound?
A: Its value is 43% and 35%.

Q: And the “Total Cell Count” value (HEK-293T; [2])?
A: The value was 421 and 261.

Q: What about the “Population Apoptotic (%)” value (HEK-293T; [3]) of the same compound?
A: The value was 20% and 28%.

Q: And the “Population Fragmented Nuclei (%)” value (HEK-293T; [3])?
A: Its value is 11% and 8%.

Q: What about the “Population Healthy Nuclei (%)” value (HEK-293T; [3]) of the same compound?
A: The value was 78% and 84%.

Q: What about the “Population Hoechst High Intensity Objects (%)” value (HEK-293T; [3]) of the same compound?
A: Its value is 5% and 4%.

Q: And the “Population Membrane Permeable-Phenotype (%)” value (HEK-293T; [3])?
A: The value was 1% and 0%.

Q: And the “Population Mitochondria Different-Phenotype (%)” value (HEK-293T; [3])?
A: The value was 18% and 39%.

Q: What about the “Population Mitotic Cells (%)” value (HEK-293T; [3]) of the same compound?
A: The value was 79% and 71%.

Q: And the “Population Normal (%)” value (HEK-293T; [3])?
A: Its value is 94% and 95%.

Q: What about the “Population Pyknosed Nuclei (%)” value (HEK-293T; [3]) of the same compound?
A: Its value is 10% and 6%.

Q: And the “Population Tubulin-Different-Phenotype (%)” value (HEK-293T; [3])?
A: Its value is 14% and 10%.

Q: What about the “Total Cell Count” value (HEK-293T; [3]) of the same compound?
A: The value was 590 and 546.
